Results reported in PubChem BioAssay AID602271 (Johns Hopkins Ion Channel Center, 2012).
Activity calls are given as the source filed them.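 Rule for the calls: active = changes KCNQ2 potassium channel current, up or down, at some tested dose, giving a fitted dose response; inactive = no effect at any dose or no dose response.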

The compounds below were run against Potassium voltage-gated channel subfamily KQT member 2 (Rattus norvegicus) (UniProt O88943) (assay: blockers of KCNQ2 potassium current – automated electrophysiology, CHO cells, orthogonal assay, SAR follow-up (AID 602271)). Details: automated patch clamp current.
Chain of Potassium voltage-gated channel subfamily KQT member 2 (Rattus norvegicus) (O88943 whole entry, looked up): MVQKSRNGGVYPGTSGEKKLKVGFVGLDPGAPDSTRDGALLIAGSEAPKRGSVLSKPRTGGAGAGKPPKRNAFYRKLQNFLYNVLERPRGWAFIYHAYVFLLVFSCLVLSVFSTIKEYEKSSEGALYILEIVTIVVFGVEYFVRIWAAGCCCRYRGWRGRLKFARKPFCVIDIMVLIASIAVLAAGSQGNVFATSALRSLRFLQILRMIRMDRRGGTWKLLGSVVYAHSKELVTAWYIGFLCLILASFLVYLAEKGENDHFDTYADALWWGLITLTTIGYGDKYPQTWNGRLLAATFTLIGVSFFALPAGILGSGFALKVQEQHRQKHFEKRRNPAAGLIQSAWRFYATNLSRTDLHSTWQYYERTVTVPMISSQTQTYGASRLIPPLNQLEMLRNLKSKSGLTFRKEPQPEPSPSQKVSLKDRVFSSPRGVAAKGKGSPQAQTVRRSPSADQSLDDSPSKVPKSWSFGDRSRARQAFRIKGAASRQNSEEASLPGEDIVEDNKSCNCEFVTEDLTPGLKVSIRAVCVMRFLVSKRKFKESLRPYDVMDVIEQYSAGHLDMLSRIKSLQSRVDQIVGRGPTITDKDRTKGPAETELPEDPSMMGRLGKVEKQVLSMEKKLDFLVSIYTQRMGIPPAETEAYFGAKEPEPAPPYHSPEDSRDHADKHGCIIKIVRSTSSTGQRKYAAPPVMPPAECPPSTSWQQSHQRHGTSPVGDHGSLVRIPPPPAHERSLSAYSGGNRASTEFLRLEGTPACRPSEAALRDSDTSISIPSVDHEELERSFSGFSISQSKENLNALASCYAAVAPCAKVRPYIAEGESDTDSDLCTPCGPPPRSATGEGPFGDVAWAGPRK
Summary of the method: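 Test system: CHO cells carrying KCNQ2 channels | Probe or stimulus: Depolarization from -90 mV to +40 mV, 2,000 ms | Compound dosing: Multi-concentration series | Detection: Automated patch clamp, amphotericin B perforation, steady-state current at +40 mV | Evaluation: Percent steady-state current change after compound versus pre-compound current | Repeats: Quadruplicate measurements per concentration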

Row | IC50 [µM] | Compound
1 | 1.02 | O=C(Cc1cccc(Cl)c1)Nc1cccc(N2CCCC2)c1
2 | 8.66 | O=C(Cc1cccc(Cl)c1)Nc1ccc(N2CCCC2)cc1
3 | 7.09 | O=C(Cc1cccc(Cl)c1)Nc1ccccc1N1CCCCC1
4 | 27.5 | CN(C)c1ccccc1NC(=O)Cc1cccc(Cl)c1
5 | 1.52 | O=C(Cc1cccc(Cl)c1)Nc1ccc(Cl)cc1Cl
6 | 1.24 | COc1ccc(NC(=O)Cc2cccc(Cl)c2)c(OC)c1
7 | 12.3 | O=C(Cc1cccc(Cl)c1)Nc1ccccc1-n1cccc1

Same assay, conditions: automated patch clamp current, at 30 µM (top of the series)

Row | current change %, negative = inhibition | Compound
8 | inactive | O=C(Cc1cccc(Cl)c1)Nc1ccccc1F
9 | inactive | CN(Cc1ccccc1)c1ccccc1NC(=O)Cc1cccc(Cl)c1
10 | inactive | O=C(Cc1cccc(Cl)c1)Nc1ccc(F)cc1F
11 | inactive | CCC(C(=O)N(C)c1ccccc1N1CCCC1)c1ccccc1 (configuration not stated)
12 | inactive | O=C(Cc1cccc(Cl)c1)Nc1ccccc1N1CCCCCCC1
13 | inactive | O=C(Cc1cccc(Cl)c1)Nc1cccc(F)c1F
14 | inactive | O=C(Cc1cccc(Cl)c1)Nc1ccccc1N1CCOCC1
15 | inactive | CCN(C)c1ccccc1NC(=O)Cc1cccc(Cl)c1
16 | inactive | O=C(Cc1cccc(Cl)c1)Nc1cccc2c1OCO2

Row | Compound | current change %, negative = inhibition
17 | CN(C(=O)Cc1ccccc1)c1ccccc1N1CCCC1 | inactive
